From publication PMC10270725 (Journal of medicinal chemistry, 2023)

What was measured:
[1] = test system: NF2-sufficient NCI-H28 mesothelioma cells; assay: Proliferation assay in NCI-H28 cells; format: cell-based
[2] = target: His-TEAD4-YBD recombinant protein (Homo sapiens, UniProt Q15561); assay: TEAD4 TR-FRET biochemical assay; format: binding; conditions: fixed time point 5 h
In short: (§1)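 100 nM His-TEAD-YBD was pretreated with test compound for 5 h. Then 800 nM FAM-labeled tracer built from a reversible pan-TEAD inhibitor was added, with anti-6His Tb cryptate antibody (50 ng/mL final). TR-FRET was read at 490/520 nm. IC50 is mean ± SEM of two experiments, each with three biological replicates.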

[3] = target: His-TEAD1-YBD recombinant protein (Homo sapiens, UniProt P28347); assay: TEAD1 TR-FRET biochemical assay; format: binding; conditions: fixed time point 5 h
Chain of His-TEAD1-YBD recombinant protein (P28347 209-424): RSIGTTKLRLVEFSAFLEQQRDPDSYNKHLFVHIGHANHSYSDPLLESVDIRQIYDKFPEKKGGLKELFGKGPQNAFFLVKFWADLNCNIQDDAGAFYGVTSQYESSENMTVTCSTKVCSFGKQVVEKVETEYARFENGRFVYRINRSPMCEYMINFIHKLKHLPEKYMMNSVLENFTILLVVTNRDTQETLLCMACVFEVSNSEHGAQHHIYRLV
In short: as §1

[4] = target: His-TEAD3-YBD recombinant protein (Homo sapiens, UniProt Q99594); assay: TEAD3 TR-FRET biochemical assay; format: binding; conditions: fixed time point 5 h
Chain of His-TEAD3-YBD recombinant protein (Q99594 219-435 limits assumed): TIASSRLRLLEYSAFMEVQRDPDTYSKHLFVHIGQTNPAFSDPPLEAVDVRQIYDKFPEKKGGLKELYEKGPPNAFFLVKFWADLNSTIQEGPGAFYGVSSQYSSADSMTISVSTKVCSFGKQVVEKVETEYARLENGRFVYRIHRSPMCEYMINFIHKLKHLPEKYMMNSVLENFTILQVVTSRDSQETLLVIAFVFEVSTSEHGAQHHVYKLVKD
In short: as §1

[5] = test system: TEAD transcription (pan-TEAD response element luciferase reporter) in NCI-H226 cells; assay: TEAD gene reporter; format: cell-based
In short: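 NCI-H226 cells (RPMI1640, 10% FBS, 1% penicillin/streptomycin) were transduced with TEAD luciferase reporter lentivirus plus 8 μg/mL polybrene and puromycin-selected from day 3. Reporter cells were seeded at 1000 cells/well in 384-well plates and dosed with test compound for 3 days. One-Glo luciferase signal was normalized to CellTiter-Glo viability.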

[6] = target: His-TEAD2-YBD recombinant protein (Homo sapiens, UniProt Q15562); assay: TEAD2 TR-FRET biochemical assay; format: binding; conditions: fixed time point 5 h
Chain of His-TEAD2-YBD recombinant protein (Q15562 217-447 limits assumed): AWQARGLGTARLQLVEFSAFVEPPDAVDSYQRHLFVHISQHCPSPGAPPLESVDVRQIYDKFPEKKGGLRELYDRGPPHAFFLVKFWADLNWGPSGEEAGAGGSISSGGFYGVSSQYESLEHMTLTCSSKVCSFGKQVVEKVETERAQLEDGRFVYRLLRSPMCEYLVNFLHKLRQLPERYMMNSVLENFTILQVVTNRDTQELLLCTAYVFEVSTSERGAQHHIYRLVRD
In short: as §1

[7] = target: recombinant TEAD1-YBD protein (Homo sapiens, UniProt P28347); assay: Intact mass spectrometry analysis of covalent labeling; format: binding; conditions: 10-fold molar excess of compound, 1 h at rt
Chain of recombinant TEAD1-YBD protein (P28347 209-424): as the sequence (P28347 209-424) above
In short: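 TEAD1-YBD (residues 209−424, N-terminal 6×His) was expressed in Rosetta(DE3) pLysS and purified on cobalt resin, then by gel filtration. Protein was incubated with DMSO or test compound for 1 h at rt. It was desalted 4 min in 0.2 M acetic acid on a POROS 50R2 column and eluted with a 1-min 0–100% acetonitrile gradient in 0.2 M acetic acid. Analysis was electrospray (4.5 kV) ion-trap MS.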

Chain of His-TEAD4-YBD recombinant protein (Q15561 217-434 limits assumed): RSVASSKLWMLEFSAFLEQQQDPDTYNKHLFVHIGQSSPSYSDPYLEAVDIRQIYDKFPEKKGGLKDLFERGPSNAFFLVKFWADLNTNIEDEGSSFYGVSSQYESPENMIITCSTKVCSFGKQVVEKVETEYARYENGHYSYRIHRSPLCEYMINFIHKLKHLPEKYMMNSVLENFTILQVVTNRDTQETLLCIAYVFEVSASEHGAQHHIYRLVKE

C=CC(=O)N1C[C@@H](Nc2ncccn2)[C@H](OCc2ccc(C(F)(F)F)cc2)C1 (relative stereo) [Compound 14, 1-(trans-3-(Pyrimidin-2-ylamino)-4-((4-(trifluoromethyl)benzyl)-oxy)pyrrolidin-1-yl)prop-2-en-1-one]
effect on proliferation of NCI-H28 cells [1]: limited effect

C=CC(=O)N1C[C@@H](n2cc(-c3cccnc3)nn2)[C@H](OCc2ccc(C(F)(F)F)cc2)C1 (relative stereo) [Compound 1, 1-(trans-3-(4-(Pyridin-3-yl)-1H-1,2,3-triazol-1-yl)-4-((4-(trifluoromethyl)benzyl)oxy)pyrrolidin-1-yl)prop-2-en-1-one]
TEAD4 TR-FRET IC50 [2]: low nanomolar
TEAD1 TR-FRET IC50 [3]: low nanomolar
TEAD3 TR-FRET IC50 [4]: low nanomolar
EC50 ([5]; Homo sapiens, NCI-H226, 72 h, read-out: EC50 in the TEAD reporter assay): 106 ± 30 nM
TEAD2 TR-FRET IC50 [6]: low nanomolar

CN(C)C/C=C/C(=O)N1C[C@@H](n2cc(-c3cccnc3)nn2)[C@H](OCc2ccc(C(F)(F)F)cc2)C1 [Compound 19, (E)-4-(Dimethylamino)-1-((3R,4R)-3-(4-(pyridin-3-yl)-1H-1,2,3-triazol-1-yl)-4-(4-(trifluoromethyl)benzyloxy)pyrrolidin-1-yl)but-2-en-1-one]
TEAD4 TR-FRET IC50 [2]: inactive
TEAD1 TR-FRET IC50 [3]: inactive
TEAD3 TR-FRET IC50 [4]: inactive
IC50 in the reporter gene assay (TEAD transcription) ([5]; NCI-H226 reporter cells, 3 day treatment, mean ± SEM): did not inhibit
TEAD2 TR-FRET IC50 [6]: inactive

C=C(F)C(=O)N1C[C@@H](Nc2ncccn2)[C@H](OCc2ccc(C(F)(F)F)cc2)C1 [Compound 22, 2-Fluoro-1-((3R,4R)-3-(pyrimidin-2-ylamino)-4-((4-(trifluoromethyl)benzyl)oxy)pyrrolidin-1-yl)prop-2-en-1-one]
covalent complex formation with TEAD1-YBD (intact mass shift) [7]: mass shift consistent with compound 22
effect on proliferation of NCI-H28 cells [1]: limited effect

1-(trans-4-(5-Fluoropyrimidin-2-ylamino)-3-(4-(trifluoromethyl)-benzyloxy)piperidin-1-yl)prop-2-en-1-one [Compound 16]
IC50 ([5]; read-out: IC50 in the reporter gene assay (TEAD transcription), NCI-H226 reporter cells, 3 day treatment, mean ± SEM): 171 ± 88 nM
